Source: PubChem
This is one part of a sample in which hits are shown more often than they occur.
YB-1 expr inh – YB-1 expression inhibition. delta delta Cp (YB-1 minus CDIP) (concentration not given with the values). 30,000 compounds, 0.37% hits. AID 434959. U2OS, qRT-PCR YB-1 vs CDIP delta delta Cp, 16 h; stronger effect = higher value; zero = DMSO, each unit about twofold;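 active means delta delta Cp rounded down to an integer at or above 3, about 3 SD of DMSO wells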;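 further: higher means less YB-1 transcript or more CDIP transcript relative to DMSO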
INS-1E ATP HTS – INS-1E beta cell protection from cytokine death; 20,000 compounds, 0.1% hits; INS-1E cytokine-induced death, ATP luminescence, 48 h; normalised: neutral wells 0, positive control 100; protection from cytokine-induced ATP loss, % at 10 µM;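 active means mean replicate protection from cytokine-induced ATP loss at least 50% and at least 75% of replicates each reaching 50%; inconclusive means meets only one of the two criteria, mean or replicate share; inactive means fails both the mean and replicate share criteria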
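assay system = INS-1E rat insulinoma cells | amount = 8000 cells per well | medium = phenol-red-free RPMI with 5% fetal bovine serum | doses = one compound concentration, pin transfer | timing = 48 h cytokine plus compound treatment, 10 min reagent incubation | also added = IL-1β, TNF-α and IFN-γ cytokine mix | signal = CellTiter-Glo luminescence measuring cellular ATP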
T cruzi intra – inhibitors of intracellular Trypanosoma cruzi | intracellular Trypanosoma cruzi in host cells, plate reader | activity score (inhibition), % at 5.01 µM | 22,000 compounds, 4.9% hits; in the data active means activity score above about 55%; inconclusive means no clear call, values can overlap the other calls;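 further: parasites and compound incubated about four days before reading; 0% = median of neutral control wells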
An asterisk follows results filed as active; ? = inconclusive; / = not tested or not shown.

SMILES	YB-1 expr inh	INS-1E ATP HTS	T cruzi intra
CCCC1=NN(C(=O)C(C)(C)C)C(=O)C1Cc1c(F)cccc1Cl (stereo not drawn)	0.25	/	/
C[C@@H]1CN([C@@H](C)CO)C(=O)Cc2cc(NC(=O)Nc3cccc4ccccc34)ccc2O[C@@H]1CN(C)C(=O)Nc1ccc(C(F)(F)F)cc1	0.257	-30.3	46.0
C[C@@H]1CN([C@@H](C)CO)C(=O)Cc2cc(NC(=O)Nc3ccc(C(F)(F)F)cc3)ccc2O[C@@H]1CN(C)S(=O)(=O)c1cccs1	0.361	-20.2	72.8*
CN(C)C(=O)c1cccc2c1-c1ccccc1C2=O	-0.409	/	/
COc1ccc(NC(=O)Nc2ccc3c(c2)CC(=O)N([C@H](C)CO)C[C@@H](C)[C@@H](CN(C)Cc2ccc(C(=O)Nc4ccccc4N)cc2)O3)cc1	-0.238	-7.7	65.6*
C[C@H](CO)N1C[C@H](C)[C@H](CN(C)C)Oc2ncc(-c3cccc(F)c3)cc2C1=O	-0.18	/	71.3*
Cc1ccc(S(=O)(=O)Nc2ccc3c(c2)CC(=O)N([C@@H](C)CO)C[C@H](C)[C@@H](CN(C)S(=O)(=O)c2ccc(C)cc2)O3)cc1	-0.119	1.6	-5.8
CSc1sc(C(=O)/C=C/N(C)C)c(-c2ccccc2)c1C#N	-0.42	/	/
O=C(NCCN1CCOCC1)[C@@]1(Cc2ccccc2)N=C(c2ccc(OCCCO)cc2)O[C@H]1c1ccccc1	-0.524	/	/
CC(=O)OC[C@]12[C@H](OC(C)=O)[C@H](OC(C)=O)[C@@H]3[C@@H](OC(C)=O)[C@@]14O[C@@]3(C)COC(=O)c1ncccc1CC[C@H](C)C(=O)O[C@@H]([C@H](O)[C@@H]2OC(=O)c1ccccc1)[C@]4(C)O	-0.379	/	/
O=C(NO)c1cccc(C(=O)N/N=C/c2ccc(Br)cc2)c1	-0.0578	-9.5	4.1
COC(=O)C1=C(NC(=O)c2ccc(S(=O)(=O)N3CCOCC3)cc2)CCS1	-2.1	/	/
C[C@@H]1CN([C@@H](C)CO)C(=O)c2cccc(NC(=O)CCCCCC(=O)Nc3ccccc3N)c2O[C@@H]1CN(C)Cc1ccc(Cl)c(Cl)c1	-0.129	19.2	52.1
COc1cccc(-c2cnc3c(c2)C(=O)N([C@H](C)CO)C[C@H](C)[C@H](CN(C)C)O3)c1	-0.15	/	75.9*
CCOC(=O)[C@H](CCc1ccccc1)N[C@H](C)C(=O)N1C2CCCCC2C[C@H]1C(=O)O (stereo partly drawn)	0.153	/	/
Cc1ccsc1/C=N/NC(=O)CCCCCCC(=O)Nc1ccccc1O	-0.538	8.2	-0.2
C[C@@H]1CCCCO[C@@H](CN(C)C(=O)Nc2ccccc2)[C@@H](C)CN([C@H](C)CO)C(=O)c2cc(NC(=O)Nc3ccccc3)ccc2O1	0.0565	1.8	-4.5
C[C@H]1CN([C@@H](C)CO)C(=O)c2cccc(NC(=O)Nc3ccc(C(F)(F)F)cc3)c2O[C@@H]1CN(C)C	-0.332	-11.9	38.4
Cc1ccc(S(=O)(=O)N(C)C[C@H]2Oc3c(NC(=O)c4nc5ccccc5s4)cccc3C(=O)N([C@@H](C)CO)C[C@@H]2C)cc1	-0.137	-12.1	74.7*
C[C@@H]1CN([C@@H](C)CO)C(=O)Cc2cc(NC(=O)Nc3ccc(C(F)(F)F)cc3)ccc2O[C@@H]1CN(C)Cc1ccc(Cl)c(Cl)c1	0.1	-36.6	56.5*
C[C@H](CO)N1C[C@H](C)[C@H](CN(C)Cc2ccc3c(c2)OCO3)Oc2ccc(NC(=O)Nc3ccc4c(c3)OCO4)cc2CC1=O	-0.152	-7.8	12.8
C[C@H](CO)N1C[C@H](C)[C@H](CN(C)Cc2ccc(Cl)c(Cl)c2)Oc2ccc(NC(=O)Nc3ccc(C(F)(F)F)cc3)cc2C1=O	0.0834	-25.1	90.6*
Cc1ccc(/C=N/NC(=O)c2cccc(C(=O)NO)c2)o1	-0.48	-1.6	-9.2
C[C@@H]1CN([C@@H](C)CO)C(=O)c2cc(NS(=O)(=O)c3ccc(Cl)cc3)ccc2O[C@@H]1CN(C)Cc1ccc(-c2ccccc2)cc1	0.116	-52.5	69.1*
C[C@@H]1CCCCO[C@@H](CN(C)Cc2ccc(Cl)c(Cl)c2)[C@@H](C)CN([C@H](C)CO)C(=O)c2cc(NC(=O)C3CCCCC3)ccc2O1	-0.868	-42.0	87.9*
SMILES	YB-1 expr inh	INS-1E ATP HTS	T cruzi intra
Cc1ccc(S(=O)(=O)Nc2ccc3c(c2)CC(=O)N([C@@H](C)CO)C[C@@H](C)[C@@H](CN(C)S(=O)(=O)c2cccs2)O3)cc1	0.111	-0.5	37.7
N=c1ncn(CC(O)CO)c2nc(Br)[nH]c12 (stereo not drawn)	-0.139	/	/
C[C@@H]1CCCCO[C@@H](CN(C)C(=O)Nc2ccc(C(F)(F)F)cc2)[C@@H](C)CN([C@H](C)CO)C(=O)c2cc(NS(=O)(=O)c3ccccc3)ccc2O1	-0.206	-3.8	60.7*
C[C@H]1CN([C@@H](C)CO)C(=O)Cc2cc(NC(=O)Nc3ccc(C(F)(F)F)cc3)ccc2O[C@H]1CN(C)CC1CCCCC1	-0.24	-55.7	72.0*
COc1cc(SC)ccc1C(=O)NC1CC1	-0.093	/	/
O=S(=O)(NCC1CCN(Cc2ccc(OCCO)cc2)CC1)c1ccccc1	0.994	/	/
C[C@@H]1CCCCO[C@@H](CN(C)C(=O)Nc2ccc(F)cc2)[C@@H](C)CN([C@H](C)CO)C(=O)c2cc(NC(=O)Nc3ccc(C(F)(F)F)cc3)ccc2O1	-0.374	-4.3	64.3*
C[C@@H]1CN([C@H](C)CO)C(=O)c2cccc(NC(=O)c3nc4ccccc4s3)c2O[C@@H]1CN(C)S(=O)(=O)c1ccccc1	-0.167	6.4	9.3
COc1ccc(NC(=O)Nc2ccc3c(c2)CC(=O)N([C@H](C)CO)C[C@H](C)[C@H](CN(C)Cc2ccc(Cl)c(Cl)c2)O3)cc1	-0.00476	-17.9	2.5
C=C(C)[C@@]12O[C@@H]1[C@@]1(C)C(=CC2=O)CC[C@@H](O)[C@@H]1C	-0.211	/	/
CC(C)NC(=O)N(C)C[C@H]1OCCCC[C@@H](C)Oc2ccc(NC(=O)Nc3ccc(C(F)(F)F)cc3)cc2C(=O)N([C@H](C)CO)C[C@@H]1C	0.255	-14.4	22.8
C[C@H](CO)N1C[C@H](C)[C@@H](CN(C)S(=O)(=O)c2ccc(Cl)cc2)Oc2c(NC(=O)c3nc4ccccc4s3)cccc2C1=O	-0.14	-5.8	66.2*
C[C@@H]1CN([C@@H](C)CO)C(=O)c2cccc(NC(=O)c3ccncc3)c2O[C@@H]1CN(C)Cc1ccc(Cl)c(Cl)c1	-0.406	-8.2	67.8*
Cc1ccc(S(=O)(=O)N(C)C[C@H]2Oc3c(NC(=O)Nc4ccc(C(F)(F)F)cc4)cccc3C(=O)N([C@H](C)CO)C[C@@H]2C)cc1	0.132	-13.8	26.6
COc1cccc(-c2cnc3c(c2)C(=O)N([C@H](C)CO)C[C@H](C)[C@H](CN(C)S(C)(=O)=O)O3)c1	-0.232	/	3.6
C[C@@H]1CN([C@H](C)CO)C(=O)Cc2cc(NC(=O)C3CCCCC3)ccc2O[C@H]1CN(C)Cc1ccccc1	-0.282	-6.2	-1.6
Cc1ccc(S(=O)(=O)Nc2ccc3c(c2)CC(=O)N([C@@H](C)CO)C[C@@H](C)[C@@H](CN(C)S(=O)(=O)c2ccc(C)cc2)O3)cc1	0.0537	-5.3	61.7*
